# Rows were chosen to be rich in hits. Some 3.5% of all compounds tested hit in one or more screens of this group.
# MrgX1 antagonist – antagonists of human MrgX1 receptor, primary screen, HEK293 cells, Fluo-4 calcium flux | BAM8-22 antagonism; active compounds read low | B-score at 10 µM | actives 1.3% (n = 310,000) | AID 588676, 2011;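 active = calcium-response B-score plate-corrected more than 3 library SD below zero, starting fluorescence within 5 deviations, no agonist response on first addition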;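 note: peak minus trough fluorescence over baseline after final BAM8-22 challenge near maximal dose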
# Target sequence (Q96LB2 whole entry, looked up): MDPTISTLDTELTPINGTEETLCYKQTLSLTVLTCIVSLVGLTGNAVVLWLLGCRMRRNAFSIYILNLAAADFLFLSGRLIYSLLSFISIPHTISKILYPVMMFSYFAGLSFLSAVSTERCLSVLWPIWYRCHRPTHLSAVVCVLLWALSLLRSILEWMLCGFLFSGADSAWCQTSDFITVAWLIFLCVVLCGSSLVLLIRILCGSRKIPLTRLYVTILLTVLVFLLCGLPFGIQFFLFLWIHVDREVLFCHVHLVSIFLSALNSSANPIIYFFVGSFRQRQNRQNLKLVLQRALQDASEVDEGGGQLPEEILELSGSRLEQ
# MrgX1 agonist – agonists of human MrgX1 receptor, primary screen, HEK293 cells, Fluo-4 calcium flux. Mas-related G-protein coupled receptor member X1 (Homo sapiens), Q96LB2. Fluo-4 calcium fluorescence, agonist mode; active compounds read high. B-score at 10 µM. actives 0.44% (n = 310,000);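 active = calcium response B-score plate-corrected fluorescence ratio at least 3 library SD, with starting fluorescence B-score inside 5 SD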
#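 Material: HEK293 cells stably expressing human MrgX1 receptor | Quantity: 15,000 cells per well | Times: Cells plated overnight, dye loaded 0.5 h 37 °C, 0.5 h room temperature | Measured by: Kinetic Fluo-4 NW fluorescence of intracellular calcium | Control set: Positive and negative controls per plate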
# RGS4 block – RGS4 inhibitors, primary screen, cell-based, HEK293 M3R inducible RGS4, calcium flux | Fluo-4 calcium flux; active compounds read high; triggered by carbachol at its EC20 | B-score at 10 µM | actives 0.45% (n = 310,000) | AID 463165, 2010;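 active = B-score, a plate-corrected calcium signal, over three deviations above library mean, with baseline fluorescence within five deviations of library mean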;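 note: RGS4 expression induced by doxycycline in cells with stable M3 receptor; B-score is computed from the integrated fluorescence ratio over baseline after carbachol; higher B-score means a larger calcium signal and so more RGS4 inhibition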
# Target sequence (P49798 whole entry, looked up): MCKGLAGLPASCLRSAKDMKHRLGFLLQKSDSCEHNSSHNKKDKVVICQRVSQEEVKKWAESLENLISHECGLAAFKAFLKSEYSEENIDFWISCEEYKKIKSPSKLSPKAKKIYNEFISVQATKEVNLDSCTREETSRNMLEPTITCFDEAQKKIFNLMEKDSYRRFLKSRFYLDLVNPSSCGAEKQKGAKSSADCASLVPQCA
# MrgX1 PAM – positive allosteric modulators of MrgX1, primary screen, HEK293 cells, Fluo-4 calcium flux. FDSS; active compounds read high. B-score at 10 µM. actives 0.63% (n = 310,000);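 active = plate-corrected calcium response at least 3 library SD above typical, normal starting fluorescence, not activating the receptor alone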;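 note: compound read alongside a low EC10 to EC30 dose of BAM8-22 agonist; peak minus trough fluorescence over baseline measured at the second addition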
# RGS4 pot – RGS4 potentiators or activators, primary screen, cell-based, HEK293 M3R inducible RGS4, calcium flux. B-score at 10 µM. carbachol calcium flux Fluo4; active compounds read low. actives 0.92% (n = 310,000);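 active = B-score of the integrated calcium signal more than 4 SD below the library mean, with starting fluorescence not abnormally high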;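 note: negative B-score means reduced calcium response which marks RGS4 activation or potentiation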
#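 Assay system: Inducible-RGS4 HEK293 cells carrying M3 receptor | Schedule: Compound preincubation 20 min at room temperature before agonist | Signal: Kinetic calcium fluorescence imaging with Fluo4-AM dye, 2 µM | Read-out basis: B score from integrated fluorescence ratio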
# MrgX1 antag conf – MrgX1 receptor antagonists, duplicate retest, confirmation, HEK293 cells, Fluo-4 calcium flux; shares compounds with MrgX1 antagonist; BAM8-22 calcium flux; active compounds read low; remaining BAM8-22 calcium response % of control (active compounds read low), % at 10 µM; actives 19% (n = 2,300); AID 602420, 2012;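 active = remaining agonist calcium response no higher than 100% minus 3 SD of agonist-only control wells, with starting fluorescence near control levels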;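 note: agonist BAM8-22 given at a near maximal EC90 to ECmax level; peak minus minimum fluorescence divided by baseline after agonist addition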
# HEK293 Ca flux – nonspecific calcium signal in parental HEK293, confirmation, counter-screen for MrgX1 antagonist project, parental HEK293 cells, Fluo-4 calcium flux; fluorescence ratio F(max-min)/F0 at 10 µM; shares compounds with MrgX1 antagonist; actives 2% (n = 4,000); AID 624111, 2012; Fluo-4 calcium fluorescence, FDSS;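 active = duplicate-averaged calcium fluorescence ratio at least three times the standard deviation of buffer wells, a nonspecific response in parental cells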
# HEK293 Ca counter – calcium response in parental HEK293 cells, primary screen, counter-screen for MrgX1 allosteric activator project, cell-based, Fluo-4 calcium flux, duplicate; shares compounds with MrgX1 antagonist; Fluo-4 fluorescence ratio; active compounds read high; fluorescence ratio F(max-min)/F0 at 10 µM; actives 0.4% (n = 4,000);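 active = calcium fluorescence ratio, averaged over duplicates, at least 3 SD of the buffer-well ratio, meaning a nonspecific response in receptor-free cells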;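 note: untransfected parental HEK293 lacking MrgX1 used as counterscreen for MrgX1 allosteric activators; fluorescence change taken during the second addition on a kinetic imager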
# HEK293 Ca cntr2 – calcium response in parental HEK293 cells, primary screen, counter-screen for MrgX1 agonist project, cell-based, Fluo-4 calcium flux, duplicate, agonist mode; actives 8.7% (n = 4,000); shares compounds with MrgX1 antagonist; Fluo-4 calcium fluorescence (FDSS); active compounds read high; fluorescence ratio F(max-min)/F0 at 10 µM;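 active = calcium fluorescence ratio at least three times the spread of buffer wells, meaning a non-specific response in parental cells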
# Hits are given with their value; – = inactive; · = no result shown.
SMILES,MrgX1 antagonist,MrgX1 agonist,RGS4 block,MrgX1 PAM,RGS4 pot,MrgX1 antag conf,HEK293 Ca flux,HEK293 Ca counter,HEK293 Ca cntr2
CC1CCC2C(C1)OS(=O)(=O)NC2(C)C (stereo not given),–,–,–,–,–,·,·,·,·
CCOC(=O)CSc1ncnc2c1c(-c1ccccc1)cn2-c1ccc(OC)cc1,-5.8,–,–,–,–,71%,–,–,–
c1ccc2c(c1)C(=NCC1CCCO1)NC2=NCC1CCCO1 (stereo not given),–,–,–,–,–,·,·,·,·
CCOC(=O)Cc1csc(Nc2ccc(Cl)cc2)n1,–,–,–,–,–,·,·,·,·
COc1ccc(/C=C2/C(=O)N(c3ccccc3)N=C2C)cc1,–,–,–,–,–,·,·,·,·
COc1ccc(C(=O)C2CCCN(S(=O)(=O)N(C)C)C2)c(C)c1 (stereo not given),–,–,–,–,–,·,·,·,·
Cc1c(CCOC(=O)C23CC4CC(CC(C)(C4)C2)C3)sc[n+]1CC(=O)c1ccccc1,–,–,–,–,–,·,·,·,·
CCc1ccc(NC(=O)Cc2ccc(NC3=NC4CS(=O)(=O)CC4S3)cc2)cc1 (stereo not given),-6.1,–,–,–,–,–,–,–,–
CC(C)(C)NC(=O)C(c1ccc(F)cc1)N(C(=O)CCC(=O)Nc1ccccn1)C1CCCC1 (stereo not given),–,–,–,–,–,·,·,·,·
CCn1c2ccccc2c2c3ncc4cccn4c3ccc21,-5.8,–,–,–,–,78%,–,–,–
O=C(OC(C(=O)Nc1cccc(C(F)(F)F)c1)c1ccccc1)C1CCCCC1 (stereo not given),–,–,·,–,·,·,·,·,·
CCN1CCN(CC(=O)N2c3ccccc3Sc3ccccc32)CC1,-5.06,–,–,–,–,–,–,–,–
OC1(CC#CCN2CCCCC2)c2ccccc2-c2ccccc21,–,–,–,–,–,·,·,·,·
COc1ccccc1N1CCSC1C(N)=O (stereo not given),-7.1,–,–,–,–,–,–,–,–
COc1ccc(S(=O)(=O)N2CCC3(CC2)OCCN3S(=O)(=O)c2ccccc2)cc1OC,–,–,–,–,–,·,·,·,·
COc1ccc(C)cc1S(=O)(=O)N(CC(=O)N1CCCC1)c1ccccc1,-5.8,–,–,–,–,–,–,–,–
COCCC(=O)N1CCC(n2nccc2NC(=O)c2ccccc2C)CC1,–,–,–,–,–,·,·,·,·
COc1ccc(-c2csc(NC(=O)CSc3n[nH]c(N)n3)n2)cc1,–,–,–,–,–,·,·,·,·
COC(=O)c1ccc(NC(=O)C2C3C=CC(O3)C2C(=O)O)cc1 (stereo not given),-8.7,–,–,–,–,–,–,–,–
C=CCNC(=O)CC(C)C(CCCCC)C(=O)O (stereo not given),–,–,–,–,–,·,·,·,·
Cc1cc2cc3c(cc2nc1SCC(=O)N1c2ccccc2CC1C)OCO3 (stereo not given),-5,–,–,–,–,84%,–,–,–
O=C(CCCn1c(SCc2cccc(F)c2)nc2ccccc2c1=O)NCC1CCCO1 (stereo not given),-5.2,–,–,–,–,–,–,–,–
O=C(Nc1cccc(Cl)c1)C1CCCCC1,-5.4,–,·,–,·,–,–,–,–
Cc1ccccc1Cc1c(C)nc2c(C(=O)NCc3ccc4c(c3)OCO4)cnn2c1C,-4.8,–,–,–,–,–,–,–,–
Cc1nn(CCc2nn[nH]n2)c2nc(-c3ccc(C4CCCCC4)cc3)cc(C(F)(F)F)c12,-21,–,–,–,-8.5,2.0%,–,–,84
SMILES,MrgX1 antagonist,MrgX1 agonist,RGS4 block,MrgX1 PAM,RGS4 pot,MrgX1 antag conf,HEK293 Ca flux,HEK293 Ca counter,HEK293 Ca cntr2
O=C(Nc1ccc2[nH]ccc2c1)c1ccccc1,-7.8,–,–,–,–,84%,–,–,–
c1ccc(-c2ccc3ccccc3n2)cc1,–,–,–,–,–,·,·,·,·
CC(C)N(CC#CCC1(O)c2ccccc2-c2ccccc21)CCO,-6,–,–,–,–,–,–,–,–
CN(C)/C=N/NC(=O)C1Cc2c(ccc3ccccc23)O1 (stereo not given),–,–,–,–,–,·,·,·,·
CC1CCC(NC(=O)COC(=O)C2CC3CCCC(C2)C3=O)CC1 (stereo not given),-7.9,–,–,–,–,–,–,–,–
COc1ccc(Nc2nc(N)nc(CSc3nccc(C)n3)n2)cc1,-9.5,–,–,–,–,–,–,–,–
Cc1ccc(C)c(C2C(C#N)=C(N)Oc3cc(C)oc(=O)c32)c1 (stereo not given),–,–,–,–,–,·,·,·,·
CCOC(=O)c1c(/N=C/c2ccc(C)cc2O)sc2c1CCC2,–,–,–,–,–,·,·,·,·
Cc1ccc(NC(=O)CSc2nc3ccccc3nc2N2CCCC2)cc1,–,–,–,–,–,·,·,·,·
CC(C)(C)c1ccc(S(=O)(=O)N2CCC(c3nc4ccc(Cl)cc4[nH]3)CC2)cc1,-6,–,–,–,–,–,–,–,–
O=C(NC(=S)NCC1CCCO1)c1ccco1 (stereo not given),-25,–,–,–,–,–,–,–,–
Fc1cccc(Nc2nc3ccccc3n3nnnc23)c1,–,–,–,–,–,·,·,·,·
c1ccc(CNc2nc3ccccc3n2CCN2CCOCC2)nc1,-4.7,–,–,–,–,–,–,–,–
Cc1occc1C(=O)N/N=C/c1cccs1,-10.3,–,–,–,–,83.3%,–,–,–
Cn1c(=O)n(Cc2ccc(Br)cc2)c2ccccc21,-9.34,–,–,–,–,–,–,–,–
O=C(COc1ccc(CO)cc1)Nc1ccc(F)cc1,–,–,–,–,–,·,·,·,·
Cc1ccc(C(=O)COC(=O)c2ccc(-c3cnc4ccccc4n3)cc2)cc1C,–,–,–,–,–,·,·,·,·

# Screens deposited in PubChem BioAssay by Johns Hopkins Ion Channel Center.
